Cav3 T inh = Cav3.2 calcium influx blockers – cell-based, Fluo-4 calcium fluorescence, FDSS, MLSMR library, primary screen | Voltage-dependent T-type calcium channel subunit alpha-1H (Homo sapiens), O95180 | Cav3.2-expressing cells; stronger effect = lower value | B-score at 10 µM | hit rate 4% among 100,000 | AID 449739, 2010;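 active means single-dose well whose peak fluorescence ratio is a statistical outlier from its plate by either plate-standardised score or position-corrected B-score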
E coli WT exp = growth inhibitors of wild-type E. coli, primary screen, strain BW25113, expanded library, OD600 | OD600 absorbance | growth inhibition, % at 100 µM | hit rate 0.15% among 98,000;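 active means growth inhibition above about 50% at one test dose, limit read from the data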;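 further: growth measured after 20 h incubation at 37 °C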
PTK2B oligo ant = antagonists of Pyk2 self-association, primary screen, Q293 cells, FERM NanoBiT luminescence, HTS. z-score (the deposit names both 25 µM and 10 µM). stronger effect = lower value. hit rate 0.83% among 99,000. AID 1347419, 2020;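 active means Z-score of -3 or lower, scaled per plate to the spread of control and sample wells; inactive means z-score above -3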;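 further: negative z-score means lost luminescence so less FERM oligomerization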
Target sequence (Q14289 whole entry, looked up): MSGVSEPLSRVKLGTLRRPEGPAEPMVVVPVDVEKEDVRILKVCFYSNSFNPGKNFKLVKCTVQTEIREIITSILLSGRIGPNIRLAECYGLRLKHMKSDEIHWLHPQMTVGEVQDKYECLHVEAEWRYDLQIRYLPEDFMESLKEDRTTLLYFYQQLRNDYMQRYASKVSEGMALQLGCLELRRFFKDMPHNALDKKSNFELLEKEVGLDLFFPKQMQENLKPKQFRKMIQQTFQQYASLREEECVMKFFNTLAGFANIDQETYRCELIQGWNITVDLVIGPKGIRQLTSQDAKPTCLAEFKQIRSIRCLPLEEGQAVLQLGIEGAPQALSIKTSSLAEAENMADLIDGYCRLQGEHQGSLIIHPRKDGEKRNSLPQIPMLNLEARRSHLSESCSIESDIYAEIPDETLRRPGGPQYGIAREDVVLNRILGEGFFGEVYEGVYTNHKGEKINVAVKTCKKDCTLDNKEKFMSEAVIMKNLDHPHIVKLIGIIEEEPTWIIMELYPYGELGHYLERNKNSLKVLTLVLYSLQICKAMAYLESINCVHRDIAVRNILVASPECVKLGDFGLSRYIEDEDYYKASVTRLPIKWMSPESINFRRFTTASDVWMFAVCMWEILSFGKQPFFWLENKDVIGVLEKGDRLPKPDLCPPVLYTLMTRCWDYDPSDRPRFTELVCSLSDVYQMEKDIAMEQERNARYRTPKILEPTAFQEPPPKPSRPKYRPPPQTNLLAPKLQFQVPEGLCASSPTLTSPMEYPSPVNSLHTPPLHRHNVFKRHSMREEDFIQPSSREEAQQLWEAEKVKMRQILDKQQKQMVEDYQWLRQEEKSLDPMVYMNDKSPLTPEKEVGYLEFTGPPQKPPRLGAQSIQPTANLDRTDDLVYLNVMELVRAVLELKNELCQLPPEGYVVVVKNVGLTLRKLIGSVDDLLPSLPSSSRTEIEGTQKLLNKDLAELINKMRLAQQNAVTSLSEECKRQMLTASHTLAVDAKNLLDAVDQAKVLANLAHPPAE
PostGolgi ctrl = growth inhibition of yeast control strain, primary screen, counter-screen for post-Golgi transport modulator project; hit rate 5% among 98,000; AID 738, 2007; inhibition, % at 10 µM; efflux-deficient yeast background strain, growth absorbance A615, 16 h
tolC growth inh = growth inhibitors of E. coli tolC mutant, primary screen, strain BW25113 ΔtolC::kan, 384-well. hit rate 2.2% among 65,000. AID 573, 2007. growth inhibition, % at 10 µM (by protocol). OD615;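 active means growth inhibition at or above a cutoff equal to the mean over every tested compound plus 3 SD, cut at about 60% in these data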;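 further: growth measured after 20 h incubation at 37 °C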
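Test system: tolC-deleted E. coli BW25113; medium: LB with kanamycin 50 µg/mL; compound: single-point testing at 10 µM; incubation: 20 h compound exposure of bacteria at 37 °C; signal: OD at 615 nm; evaluation: growth inhibition in percent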
PostGolgi yeast = phenotypic screen on post-Golgi transport, primary screen; hit rate 0.9% among 98,000; inhibition, % at 10 µM; AID 739, 2007; post-Golgi transport phenotypic cell assay;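 further: yeast cells grown in 1536-well plates; yeast grown about 18 h at 30C before absorbance read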
Starred values were filed as active, the others as inactive; . = no result shown. The list is not random: actives were taken first. Their share in the collection is about 8.7%. Unless noted, no stated cut-off is given here; in the data, active means inhibition above about 30%; inactive means the rest.

SMILES	Cav3 T inh	E coli WT exp	PTK2B oligo ant	PostGolgi ctrl	tolC growth inh	PostGolgi yeast
CN(C1CCCCC1)S(=O)(=O)Cc1ccccc1	1.1	13	0.27	3	0	0
COc1ccc(-n2c3nc4ccccc4nc3c3c(=N)oc(C)nc32)cc1	.	.	-0.96	.	.	.
Cc1nn(C(C)C(=O)N2CCc3ccccc3C2)c(=O)c2cc3occc3n12 (stereo not drawn)	0.61	1	0.79	1	1	11
COc1cc(CNC(=O)c2ccc3c(c2)S(=O)(=O)c2ccccc2C3=O)cc(OC)c1	1.2	.	.	.	.	.
COCCn1c(C)cc(C(=O)CSc2nnc3scc(-c4ccc(Cl)cc4)n23)c1C	.	.	.	.	-12	.
COc1ccccc1-c1c(C)nn2c(N3CCN(c4ccccc4OC)CC3)cc(C)nc12	-1.4	-10	.	7	23	2
O=C(Nc1ncc2c(n1)-c1ccccc1CC2)c1ccc(Cl)cc1	-1.6	-4	0.71	13	.	-4
Cc1ccc(C(=O)NCc2ccc3c(c2)OCO3)cc1S(=O)(=O)N1CCCCC1	-7.4*	-23	0.14	26	46	-1
COc1ccccc1-c1nnc(SCC(=O)c2ccc(C3CCCCC3)cc2)n1Cc1ccco1	-4.7*	-20	-0.3	7	.	4
Cc1cccc(N=Nc2c(N)n[nH]c2-c2ccc(Cl)cc2)c1	1.2	-12	-0.93	34*	.	5
O=C(Nc1nnc(C2CC2)s1)c1cc(-c2ccccc2)nn1-c1ccccc1	.	-11	-3.2*	25	67*	39*
COc1ccc(-c2oc(NC(=O)CSc3nncn3C)c(C#N)c2-c2ccc(OC)cc2)cc1	0.46	2	-3.8*	-1	.	-3
COc1ccc(CCn2c(=S)[nH]c3cc(C(=O)NCc4ccco4)ccc3c2=O)cc1OC	.	-16	-2.8	2	13	1
O=C(NCc1ccco1)c1ccc(S(=O)(=O)c2cccc(S(=O)(=O)N3CCOCC3)c2)cc1	-2	2	-0.58	23	9	-5
CCOC(=O)c1c(-c2ccccc2)oc2ccc(OC)cc12	0.39	2	0.5	31*	.	24
O=C(NC(C(=O)c1ccccc1)n1ccc(=O)[nH]c1=O)c1ccccc1 (stereo not drawn)	0.025	3	-0.02	30*	-10	14
Cc1ccccc1N(CC(=O)N/N=C/c1ccc(Cl)cc1)C(=O)c1ccccc1	-5.2*	-10	-2.2	32*	.	8
COC(=O)C1=C(CN2CCCc3ccccc32)NC(=O)NC1c1ccc(F)cc1 (stereo not drawn)	-3.9*	7	1.7	11	55	-2
O=C(Nc1nc(-c2nc3ccccc3s2)cs1)c1ccc(S(=O)(=O)N2CCOCC2)cc1	.	-6	-3.6*	-3	21	-4
CCCCCN(CCCCC)C(=O)C(CCC(=O)O)NC(=O)c1ccc(Cl)c(Cl)c1 (stereo not drawn)	-8.5*	.	.	.	.	.
Cn1c(=O)c2c(-c3ccccc3)n(C3CCCCC3)cc2n(C)c1=O	-1.8	2	-0.54	-2	-8	-22
O=C1CN(C(=O)COC(=O)c2cccc(S(=O)(=O)NCc3ccccc3)c2)c2ccccc2N1	-6*	-3	-0.76	9	.	4
CC[C@]1(O)CC2CN(CCc3c([nH]c4ccccc34)[C@@](C(=O)OC)(c3cc4c(cc3OC)N(C)[C@H]3[C@@](O)(C(N)=O)[C@H](O)[C@]5(CC)C=CCN6CC[C@]43[C@@H]65)C2)C1 (stereo partly drawn)	-0.36	.	.	.	.	.
O=C(Nc1ccc(N2CCN(Cc3ccccc3)CC2)cc1)c1ncn[nH]1	2.1	-1	-0.21	31*	7	-2
CCN(CC)C(=O)CSc1ncnc2sc(-c3ccccc3)cc12	-3.7	-8	-1.9	13	.	-6
SMILES	Cav3 T inh	E coli WT exp	PTK2B oligo ant	PostGolgi ctrl	tolC growth inh	PostGolgi yeast
CCn1c(N2CCN(S(=O)(=O)c3ccccc3C(F)(F)F)CC2)nc2ccccc21	-4.4	-3	-1	22	21	15
CSc1cccc(NC(=O)CN(c2cccc(C)c2)S(C)(=O)=O)c1	-4.3*	1	-1.9	13	.	-12
CC(NC(=O)CSc1ncccn1)c1ccccc1 (stereo not drawn)	0.92	-2	0.26	3	-14	2
O=C(NC(Cc1ccccc1)c1ccc2c(c1)OCCCO2)c1ccccc1F (stereo not drawn)	-2.8	-8	-2	9	.	4
Cc1cccc(Nc2nc(N)nc(CN3CCN(c4ccccc4)CC3)n2)c1	-3.7*	14	-0.15	-10	25	2
CCn1c(=N)n(CC(=O)C23CC4CC(CC(C4)C2)C3)c2ccccc21	-1	17	-0.49	35*	99*	2
CCOC(=O)c1cc2oc(C(c3nnnn3C3CCCCC3)N3CCOCC3)cc2[nH]1 (stereo not drawn)	-3.5*	-8	0.79	14	7	-1
CCS(=O)(=O)N1CCN(C(=O)c2cccc(OC)c2)CC1	-1	-4	0.82	4	-12	-3
CCOC(=O)c1cnc2ccc(C)cc2c1Sc1ccccc1C(=O)OC	.	11	-4.3*	-1	.	-7
Cc1ccnc(N2CCC(C(=O)Nc3cccc(C(F)(F)F)c3)CC2)n1	-1.6	0	-0.41	8	65*	1
O=C1CCC(C(=O)OCC(=O)N2N=C3/C(=C/c4ccccc4)CCCC3C2c2ccccc2)N1 (stereo not drawn)	-2.2	7	-1.8	14	.	-2
CC(C)(C)c1ccc(OC(=O)c2ccc3nsnc3c2)cc1	-3.5*	-8	0.14	5	.	3
Cc1cc(C)c2c(=O)[nH]c(SCC(=O)N(C)C)nc2n1	0.31	-3	-0.54	17	.	36*
CCOc1ccc(CCNC(=O)C2CCC(=O)N2C2CCCCC2)cc1OCC (stereo not drawn)	1.3	2	-0.23	36*	-14	-3
Cc1cccc(NC(=O)C2(C)CC3c4ccccc4C2c2ccccc23)c1 (stereo not drawn)	0.45	-11	0.54	7	.	-5
O=C(c1cc(-c2cccc(O)c2)on1)N1CCN(C(c2ccccc2)c2ccccc2)CC1	-0.26	-2	.	-9	28	-1
COCCNC(=O)CN(c1ccc(C)cc1)S(=O)(=O)c1ccccc1	0.56	7	0.84	6	-7	-2
CCc1ccccc1NC(=O)Cn1nc(C(F)(F)F)cc1C1CC1	-0.53	-1	-0.43	17	.	1
O=C(NCc1ccccc1)N1CCN(c2ccc(F)cc2)CC1	-4.3*	.	-1	.	.	.
CC(=O)c1cccc(S(=O)(=O)NCC(c2ccco2)N2CCCCC2)c1 (stereo not drawn)	-0.04	3	-0.57	-5	-14	-2
Cc1ccc(OCc2nc(C#N)c(NCc3ccc4c(c3)OCO4)o2)cc1	-6.5*	-11	-0.66	31*	81*	1
Cc1ccc(Oc2ccc(S(=O)(=O)N3CCOCC3)cc2C(N)=O)c(-n2nc3ccccc3n2)c1	.	-1	-0.97	8	15	2
Cc1ccc(C)c(NC(=O)c2nc(-c3ccccc3)n(-c3ccccc3)n2)c1	-5.8*	0	-3	23	.	-1
CCCCN(CCCC)C(=O)CSc1nnc2n(C)c(=O)c3c4c(sc3n12)CCCC4	-3.7	-4	-0.14	34*	4	4
Cc1ccc(N(C(=O)Cn2nnc(-c3cccs3)n2)C(C(=O)NC2CCCC2)c2ccncc2)cc1 (stereo not drawn)	-0.25	-17	-0.02	-8	.	7
Cc1cc(C)cc(NC(=S)NC(=O)CCN2C(=O)c3ccccc3C2=O)c1	-0.098	11	-0.06	92*	.	87*
Cc1ccc(C(=O)Nc2cc(C)c(OCC(=O)N3CCOCC3)c(C)c2)cc1	0.56	2	0.09	18	.	3

High-throughput results from PubChem BioAssay.
